Source: ChEMBL document CHEMBL1765030, “Discovery and preclinical evaluation of a novel class of cytotoxic propynoic acid carbamoyl methyl amides (PACMAs)” (J Med Chem, 2011)
The source made the active and inactive calls. No cut-off for these calls is given here.

Legend:
HEY = experiment: Cytotoxicity against human HEY cells after 72 hrs by MTT assay; format: functional, cell-based
Outline: (§1)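 Cells were attached overnight, then continuously exposed to drug for 72 h. MTT (0.5 mg/mL final) was added for 4 h at 37 °C, formazan dissolved in DMSO, and A570 read; all in triplicate. IC50 came from log(concentration) vs % cells killed. Media: RPMI-1640 for HT29, HCT116 p53+/+ and p53−/−, and HEY; DMEM for MDA-MB-435 and UMUC3; all with 10% FBS, 37 °C, 5% CO₂.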

[1] = Octanol-water distribution coefficient, log P of the compound; format: physicochemical
HT-29 = experiment: Cytotoxicity against human HT-29 cells after 72 hrs by MTT assay; format: functional, cell-based; conditions: HT-29, 72 h; outline: as §1
HCT-116 [2] = experiment: Cytotoxicity against human HCT116 cells […] after 72 hrs by MTT assay; format: functional, cell-based; conditions: HCT-116, 72 h; outline: as §1
HCT-116 [3] = experiment: Cytotoxicity against p53 deficient human HCT116 cells […] after 72 hrs by MTT assay; format: functional, cell-based; conditions: HCT-116, 72 h; outline: as §1
MDA-MB-435 [4] = experiment: Cytotoxicity against human MDA-MB-435 cells after 72 hrs by MTT assay; format: functional, cell-based; conditions: MDA-MB-435, 72 h; outline: as §1
UMUC3 = experiment: Cytotoxicity against human UM-UC-3 cells after 72 hrs by MTT assay; format: functional, cell-based; conditions: UMUC3, 72 h; outline: as §1
5637 = experiment: Cytotoxicity against human 5637 cells after 72 hrs by MTT assay; format: functional, cell-based; conditions: Homo sapiens, 5637, 72 h
NCI/ADR-RES = experiment: Cytotoxicity against human NCI/ADR-RES cells after 72 hrs by MTT assay; format: functional, cell-based
MDA-MB-435 [5] = experiment: Cytotoxicity against human MDA-MB-435 cells at 1 uM after 24 hrs using crystal violet staining by colony formation assay; format: functional, cell-based
Outline: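 Cells were plated at 1000 per well, attached overnight, and exposed to 1 μM for 24 h. They were then washed and grown in fresh medium for 8–10 days until colonies formed, fixed in 1% glutaraldehyde for 30 min, and stained with 2% crystal violet for 30 min. Vehicle was DMSO.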

MDA-MB-435 [6] = experiment: Increase of mitochondrial superoxide accumulation in human MDA-MB-435 cells at 1.5 uM after 24 hrs by fluorescence microscopic analysis; format: functional, cell-based
Outline: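 MDA-MB-435 cells (DMEM, 10% FBS, 37 °C, 5% CO₂) treated 24 h, then loaded with 5 μM MitoSOX Red mitochondrial superoxide indicator for 10 min at 37 °C; washed three times with HBSS to remove excess dye and viewed under a fluorescence microscope for mitochondrial superoxide staining pattern, compared with untreated cells.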

MDA-MB-435 [7] = experiment: Increase of reactive oxygen species accumulation in human MDA-MB-435 cells at IC50 to 3 times IC50 after 24 hrs by fluorescence microscopic analysis; format: functional, cell-based
MDA-MB-435 [8] = experiment: Increase of mitochondrial superoxide accumulation in human MDA-MB-435 cells at IC50 to 3 times IC50 after 24 hrs by flow cytometry; format: functional, cell-based
Outline: (§2)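 Cells were drug-treated at two concentrations for 24 h, then loaded with 5 μM MitoSOX Red for 10 min at 37 °C and washed three times in HBSS. Cells were either viewed by fluorescence microscopy or trypsinized, washed twice in HBSS and read by flow cytometry; untreated cells served as control.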

MDA-MB-435 [9] = experiment: Increase of mitochondrial superoxide accumulation in human MDA-MB-435 cells at IC50 to 3 times IC50 after 24 hrs by fluorescence microscopic analysis; format: functional, cell-based; outline: as §2

| logP [1] | SMILES | IC50 (HEY) [µM] | IC50 (HT-29) [µM] | IC50 (HCT-116 [2]) [µM] | IC50 (HCT-116 [3]) [µM] | IC50 (MDA-MB-435 [4]) [µM] | IC50 (UMUC3) [µM] | IC50 5637 [µM] | IC50 (NCI/ADR-RES) [µM] | Activity (MDA-MB-435 [5]) | Activity (MDA-MB-435 [6]) | Activity (MDA-MB-435 [7]) | Activity (MDA-MB-435 [8]) | Activity (MDA-MB-435 [9]) |
| --- | --- | --- | --- | --- | --- | --- | --- | --- | --- | --- | --- | --- | --- | --- |
| 2.62 | C#CC(=O)N(c1ccc2c(c1)OCCO2)C(C(=O)NC1CCCC1)c1ccccc1 (centres undefined) | 4.1 | 3.2 | 17.3 | > 20 | 1.8 | > 20 | 1.9 | 0.3 | Active | – | – | – | – |
| 4.11 | C#CC(=O)N(c1ccc2ccccc2c1)C(C(=O)NC1CCCC1)c1ccccc1 (centres undefined) | 1.7 | 4.9 | 6.8 | 7.4 | 7.3 | > 20 | 0.5 | 0.3 | Active | – | – | – | – |
| 2.55 | C#CC(=O)N(c1cccc(OC)c1)C(C(=O)NC1CCCC1)c1cccs1 (centres undefined) | 1.9 | 2.3 | 7.2 | 5.6 | 1.7 | 6.9 | 0.3 | 0.3 | Active | – | – | – | – |
| 3.54 | C#CC(=O)N(c1ccc(-n2cnnn2)c(C)c1)C(C(=O)NC1CCCC1)c1ccccc1 (centres undefined) | 1.9 | 1.5 | 7.2 | 5.7 | 0.6 | 7.8 | 0.4 | 1 | Active | – | – | – | – |
| 3.88 | C#CC(=O)N(c1cccc(C(F)(F)F)c1)C(C(=O)NC1CCCCC1)c1cccs1 (centres undefined) | 5.2 | 6 | 8.3 | 10.4 | 6.9 | > 20 | 1.6 | 0.4 | Active | – | – | – | – |
| 2.26 | C#CC(=O)N(c1ccc(OC)c(OC)c1)C(C(=O)NC1CCCC1)c1cccs1 (centres undefined) | 3.4 | 5.5 | 7.7 | 9.6 | 2 | > 20 | 2 | 0.9 | Active | – | – | – | – |
| 2.26 | C#CC(=O)N(c1ccc(OC)cc1OC)C(C(=O)NC1CCCC1)c1cccs1 (centres undefined) | 4.1 | 2.3 | 6.9 | 7 | 1.7 | > 20 | 1.7 | 0.4 | Active | – | – | – | – |
| 2.26 | C#CC(=O)N(c1cc(OC)ccc1OC)C(C(=O)NC1CCCC1)c1cccs1 (centres undefined) | 1.5 | 1.6 | 5.7 | 4.7 | 0.5 | 5.7 | 0.3 | 0.3 | Active | – | – | – | – |
| 2.33 | C#CC(=O)N(c1cc(OC)cc(OC)c1)C(C(=O)NC1CCCC1)c1ccc(OC)cc1 (centres undefined) | 2.3 | 2.1 | 15 | > 20 | 2.4 | > 20 | 1.9 | 0.3 | Active | – | – | – | – |
| 3.07 | C#CC(=O)N(c1ccccc1)C(C(=O)NC1CCCCC1)c1cccs1 (centres undefined) | > 10 | > 10 | 14 | > 20 | > 10 | > 20 | 3.5 | 1.3 | Active | – | – | Active | Active |

Further lines, the compound ahead of its results:

| SMILES | logP [1] | IC50 (HEY) [µM] | IC50 (HT-29) [µM] | IC50 (HCT-116 [2]) [µM] | IC50 (HCT-116 [3]) [µM] | IC50 (MDA-MB-435 [4]) [µM] | IC50 (UMUC3) [µM] | IC50 5637 [µM] | IC50 (NCI/ADR-RES) [µM] | Activity (MDA-MB-435 [5]) | Activity (MDA-MB-435 [6]) | Activity (MDA-MB-435 [7]) | Activity (MDA-MB-435 [8]) | Activity (MDA-MB-435 [9]) |
| --- | --- | --- | --- | --- | --- | --- | --- | --- | --- | --- | --- | --- | --- | --- |
| COc1cccc2c1C(=O)c1c(O)c3c(c(O)c1C2=O)C[C@@](O)(C(=O)CO)C[C@@H]3O[C@H]1C[C@H](N)[C@H](O)[C@H](C)O1 [DOXORUBICIN] | -0.82 | – | – | – | – | – | – | – | – | Active | – | – | – | – |
| CC(=O)O[C@H]1C(=O)[C@@]2(C)[C@H]([C@H](OC(=O)c3ccccc3)[C@]3(O)C[C@H](OC(=O)[C@H](O)[C@@H](NC(=O)c4ccccc4)c4ccccc4)C(C)=C1C3(C)C)[C@]1(OC(C)=O)CO[C@@H]1C[C@@H]2O [PACLITAXEL] | 0.54 | – | – | – | – | – | – | – | – | Active | inactive | – | – | – |
| C#CC(=O)N(c1cccc(C(F)(F)F)c1)C(C(=O)NC1CCCC1)c1ccc(F)cc1 (centres undefined) | 4.38 | 2.4 | 4.8 | 7.5 | 6.9 | 5.2 | 8 | 0.5 | 0.4 | Active | – | – | – | – |
| O=C(O)c1ccccc1C1c2cc(Cl)c(O)cc2Oc2cc(O)c(Cl)cc21 | – | – | – | – | – | – | – | – | – | – | – | inactive | – | – |
| C#CC(=O)N(c1ccccc1F)C(C(=O)NC1CCCCC1)c1ccccc1F (centres undefined) | 4.17 | 5.6 | 7.7 | 11.9 | 10.1 | 6.5 | > 20 | 2.1 | 0.4 | Active | – | – | – | – |
| C#CC(=O)N(Cc1ccc2c(c1)OCO2)C(C(=O)NCc1ccccc1)c1ccccc1F (centres undefined) | 3.32 | > 10 | > 10 | > 10 | > 20 | > 10 | > 20 | 2.8 | 1.3 | Active | – | – | – | – |
| C#CC(=O)N(c1cccc(C(F)(F)F)c1)C(C(=O)NCc1ccccc1)c1cccs1 (centres undefined) | 3.86 | 7.1 | 7.3 | 9 | 16.1 | 4.2 | > 20 | 1.2 | 0.7 | Active | – | – | – | – |
| CC[C@@]1(O)C(=O)OCc2c1cc1n(c2=O)Cc2cc3ccccc3nc2-1 [CAMPTOTHECIN] | 1.67 | – | – | – | – | – | – | – | – | – | – | – | – | – |
| C#CC(=O)N(Cc1ccco1)C(C(=O)NC1CCCC1)c1ccccc1F (centres undefined) | 2.39 | 4.3 | > 10 | 10.5 | 13 | 1.7 | > 20 | 2.9 | 1.2 | Active | – | – | – | – |
